Results taken from PMC7612593 (Nature, 2022).
Each block holds one compound with its values, some of them ahead of it.

What was measured:
[1] = target: T1, β3 GABAAR (Homo sapiens, UniProt P28472); assay: whole-cell patch clamp electrophysiology on β3 cells; format: cell-based; conditions: for enhancement of GABA current by histamine: 300 μM histamine with 100 nM GABA
T1 sequence (P28472 26-473): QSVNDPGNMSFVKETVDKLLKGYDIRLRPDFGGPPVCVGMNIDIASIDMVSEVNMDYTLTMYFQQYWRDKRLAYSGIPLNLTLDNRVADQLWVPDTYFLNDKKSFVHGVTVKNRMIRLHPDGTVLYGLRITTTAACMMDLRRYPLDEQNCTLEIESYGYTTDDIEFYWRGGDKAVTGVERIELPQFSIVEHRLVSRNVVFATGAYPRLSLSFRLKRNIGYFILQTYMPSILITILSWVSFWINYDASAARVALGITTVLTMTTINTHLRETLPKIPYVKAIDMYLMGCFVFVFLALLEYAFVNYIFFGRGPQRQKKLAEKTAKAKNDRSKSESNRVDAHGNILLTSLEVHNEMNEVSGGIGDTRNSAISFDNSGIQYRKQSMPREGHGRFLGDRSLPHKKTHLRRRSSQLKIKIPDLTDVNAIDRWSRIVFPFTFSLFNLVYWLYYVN
In short: (§1)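 Cells on coverslips were induced with tetracycline (2 μg/ml, 28–32 h); β3δ cells were the β3 line transiently transfected with δ. Whole-cell clamp at –50 mV, 20–22 °C, pH 7.4 bath, KCl/Mg-ATP pipette. […] One-way ANOVA.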

[2] = target: α4β3δ GABAAR (Homo sapiens, UniProt O14764+P28472+P48169); assay: whole-cell patch clamp electrophysiology on the α4β3δ cell line; format: cell-based; conditions: for receptors gated, % of total receptors gated by 10 mM GABA + 30 μM Etomidate: 10 mM each ligand, 2 s first pulse of two-pulse protocol, mean ± SD; for Hill coefficient: Hill plot of normalized peak amplitude against agonist concentration
[3] = target: α4β3 GABAAR (Homo sapiens, UniProt P28472+P48169); assay: whole-cell patch clamp electrophysiology on α4β3 cells; format: cell-based; conditions: for enhancement of GABA current by histamine: 300 μM histamine with 100 nM GABA
In short: as §1

[4] = target: T2, β3δ GABAAR (Homo sapiens, UniProt O14764+P28472); assay: whole-cell patch clamp electrophysiology on β3δ cells; format: cell-based; conditions: for enhancement of GABA current by histamine: 300 μM histamine with 100 nM GABA
T2 sequence (P28472 26-473): T1 sequence (P28472 26-473)
T2 sequence (O14764 17-452 limits assumed): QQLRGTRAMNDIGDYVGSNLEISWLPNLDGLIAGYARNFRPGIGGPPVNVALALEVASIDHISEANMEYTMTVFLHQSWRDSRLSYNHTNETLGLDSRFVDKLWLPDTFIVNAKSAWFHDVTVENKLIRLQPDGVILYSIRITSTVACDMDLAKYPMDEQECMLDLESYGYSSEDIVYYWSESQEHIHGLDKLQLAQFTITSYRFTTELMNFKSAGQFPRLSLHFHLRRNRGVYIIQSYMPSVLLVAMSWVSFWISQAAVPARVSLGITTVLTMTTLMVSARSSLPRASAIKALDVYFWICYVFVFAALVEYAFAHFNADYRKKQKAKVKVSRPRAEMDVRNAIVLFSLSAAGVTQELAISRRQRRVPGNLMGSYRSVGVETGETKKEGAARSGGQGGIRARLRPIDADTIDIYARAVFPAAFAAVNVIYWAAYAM
In short: as §1

[5] = target: α4β3γ2 GABAAR (Homo sapiens, UniProt P18507+P28472+P48169); assay: radioligand assay, competition with pre-bound [3H]Ro15-4513, α4β3γ2 cell pool; format: binding; conditions: membranes from α4β3γ2 cell pool
[6] = target: α1β3γ2 GABAAR (Homo sapiens, UniProt P14867+P18507+P28472); assay: radioligand assay, competition with pre-bound [3H]Ro15-4513, α1β3γ2 cell line; format: binding; conditions: membranes from α1β3γ2 cell line
[7] = system: α4β3δ GABAAR; conditions: cited from earlier work

gating by GABA ([1]; 200 μM GABA, 8 s pulse): not gated
activation of currents by GABA ([2]; 100 nM GABA): robustly activates currents
receptors gated, % of total receptors gated by 10 mM GABA + 30 μM Etomidate [2]: 15.0 ± 6.0%
time for deactivating current to reach 50% of its original value ([2]; 200 ms pulse of 10 μM GABA in the absence of histamine): 2.7 ± 0.7 s
Hill coefficient [2]: 0.9
activation of currents by GABA ([3]; 100 nM GABA): barely
gating by GABA ([4]; 200 μM GABA, 8 s pulse): not gated
SMILES: NCCCC(=O)O [GABA, γ-aminobutyric acid]

SMILES: CCOC(=O)c1ncn2c1CN(C)C(=O)c1cc(N=[N+]=[N-])ccc1-2 [Ro15-4513]
effect on GABA currents ([2]; whole-cell electrophysiology recordings, α4β3δ cell line): little effect
binding of Ro15-4513 [5]: binds
binding of Ro15-4513 [6]: binds

SMILES: Oc1noc2c1CCNC2 [THIP, 4,5,6,7-tetrahydroisoxazolo[5,4-c]pyridin-3-ol]
potency and efficacy at α4β3δ relative to other receptors subtypes [7]: higher potency and supramaximal efficacy

enhancement of GABA current by histamine [1]: Only modest responses
enhancement of GABA current by histamine ([1]; listed as Histamine): only modestly
fast and slow time constants of deactivation ([2]; 10 μM GABA pulse in the presence of 100 μM histamine, P = 0.03): decreased significantly
fraction of receptors with slow deactivation ([2]; 10 μM GABA pulse in the presence of 100 μM histamine, P = 0.04): increased
enhancement of GABA current by histamine ([2]; 300 μM histamine with 100 nM GABA): robustly enhances
receptors gated, % of total receptors gated by 10 mM GABA + 30 μM Etomidate [2]: 50.2 ± 11.0%
time for deactivating current to reach 50% of its original value ([2]; 200 ms pulse of 10 μM GABA in the presence of 100 μM histamine): 1.0 ± 0.4 s
decrease in peak current amplitude of the deactivating currents ([2]; 200 ms pulse of 10 μM GABA, pre-application of 100 μM histamine, n = 4 cells): 74.5 ± 11.9%
Hill coefficient [2]: 1.1
deactivation of currents following a brief pulse of 10 μM GABA ([2]; continuous presence of 100 μM histamine): accelerated
efficacy of histamine relative to GABA ([2]; whole-cell currents): 3 fold
enhancement of GABA current by histamine [3]: Only modest responses
enhancement of GABA current by histamine ([3]; listed as Histamine): only modestly
enhancement of GABA current by histamine [4]: Only modest responses
enhancement of GABA current by histamine ([4]; listed as Histamine): only modestly
SMILES: NCCc1c[nH]cn1 [histamine]
